The test system of one experiment is NIH 3T3 cells. Briefly: Live cell imaging of plasma membrane targeting of citrine-coupled PH domains. The class given is cell-based. The settings on record: serum-starved NIH 3T3 cells. Summed up:
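NIH 3T3 fibroblasts grown in DMEM with 10% FBS and transfected with Lipofectamine 2000 (4 μg DNA) with N-terminal citrine–PH fusions. Replated 24–48 h post-transfection, then serum-starved 6 h in DMEM with 0.2% BSA at 37°C. Imaged live by wide-field fluorescence microscopy in HEPES-buffered HBSS, pH 7.4, with 0.01% BSA.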

A short description of experiment [1]: Stopped-flow association and dissociation kinetics, PM. It is filed as binding. Summed up:
(§1)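 Stopped-flow FRET in binding buffer plus 10 mM DTT, 25°C, on plasma-membrane-mimic vesicles. Association: 0.5 μM PH domain mixed with vesicles (300 μM total lipid, 3 μM accessible PIP); kon from the dominant fast phase of a double-exponential fit. Dissociation: preformed complex mixed with excess IP6 (PI(3,4,5)P3: 10 mM wild type, 20 mM mutants; PI(4,5)P2: 8 mM). KD = koff/kon; ≥3 runs averaged.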

Experiment [2] can be described thus: IP6 binding to free PH domain, intrinsic tryptophan fluorescence titration. The settings on record: read-out: KD(IP6); free PH domain 0.5 μM, 25°C, binding buffer plus 10 mM DTT. Summed up:
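GST-fused PH domain (0.5 μM) titrated with IP6. Intrinsic Trp excitation 284 nm; emission 322 nm (GRP1) or 340 nm (PLCδ1). A parallel control with sodium phosphate at six times the IP6 concentration is subtracted after dilution correction. KD from nonlinear least-squares hyperbolic fit. Triplicate titrations, mean ±1 SD; reported constants average ≥3 independent fits.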

The nature of experiment [3]: Competitive displacement assay. It is filed as binding. The settings on record: ratio of equilibrium KD values. Summed up: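 Human GRP1 PH (residues 255–392) or mouse PLCδ1 PH (12–142) GST fusions, made in E. coli BL21. Sonicated vesicles mimic the plasma membrane (PE/PC/PS/PI/SM/CH/dPE/PIPn, 27.5/10.5/21/4.5/4.5/25/5/2 mol%). Sample: 0.5 μM protein, 300 μM total lipid, 3 μM accessible PI(4,5)P2 or PI(3,4,5)P3, pH 7.4 HEPES/KCl buffer plus 10 mM DTT, 25°C. IP6 titrated while FRET decrease is monitored. Protein-free control subtracted. KD(PIPn) calculated from fitted KI(IP6)app and KD(IP6).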

The nature of experiment [4]: Stopped-flow association and dissociation kinetics, PM. The class given is binding. Summed up:
as §1
This is another data set of the same source.

B1: PLCδ1: PH domain of mouse PLCδ1 (residues 12–142), PI(4,5)P2-specific control (protein, UniProt Q8R3B1 12-142, looked up, fragment)
chain: GLQDDPDLQALLKGSQLLKVKSSSWRRERFYKLQEDCKTIWQESRKVMRSPESQLFSIEDIQEVRMGHRTEGLEKFARDIPEDRCFSIVFKDQRNTLDLIAPSPADVQHWVQGLRKIIDRSGSMDQRQKLQ
modifications: PH domain
The koff is the rate constant with which the complex falls apart. Read a low koff as slow dissociation. As for B1, the “relocation from plasma membrane to cytoplasm on PI(4,5)P2 hydrolysis” value with NIH 3T3 cells (20 μM ionomycin, 2 mM extracellular Ca2+, three minute) is “fully relocates”. The “cellular distribution in resting cells” value with NIH 3T3 cells (citrine fusion) is on record as “targeted to plasma membrane”. Moreover, the kon in experiment [1] (PM(+)PI(4,5)P2, 25°C) is 180 ± 10 ×10^6 M^−1 s^−1. For the same molecule, in experiment [1] (PM(+)PI(4,5)P2, excess IP6, 25°C), the koff came out at 15 ± 1 s⁻¹. In addition, the Kd was 81 ± 5 nM in experiment [1] (read-out: KD (koff/kon), PM(+)PI(4,5)P2, calculated from kinetic constants) and 4000 ± 1000 nM in experiment [2].

B2: WT: native PH domain of human GRP1 (residues 255–392), GST-fusion purified; citrine fusion in cells (protein, UniProt O43739 255-392, looked up, fragment)
chain: GNDLTHTFFNPDREGWLLKLGGGRVKTWKRRWFILTDNCLYYFEYTTDKEPRGIIPLENLSIREVEDPRKPNCFELYNPSHKGQVIKACKTEADGRVVEGNHVVYRISAPSPEEKEEWMKSIKASISRDPFYDMLATR
modifications: PH domain GST or citrine fusion
For B2, the “weaker binding of membrane-bound PI(4,5)P2 than PI(3,4,5)P3” value in experiment [3] was “over 200 fold”. In experiment [4] (PM(+)PI(3,4,5)P3, 25°C), the kon was 14 ± 1 ×10^6 M^−1 s^−1. Further, in experiment [4] (PM(+)PI(3,4,5)P3, excess IP6, 25°C), the koff came out at 0.79 ± 0.01 s⁻¹. Also, the Kd is 55 ± 1 nM in experiment [4] (read-out: KD (koff/kon), PM(+)PI(3,4,5)P3, calculated from kinetic constants) and 20000 ± 3000 nM in experiment [2].

These data come from article PMC3217903 (Biochemistry, 2011).
